# Assay outcomes from PubChem BioAssay.
# A selection: hits, their analogues and other compounds. The true share with any hit is near 4.7%.
# MC4R ag barr: MC4R agonists recruiting beta-arrestin, primary screen, cell-based, luminescence, agonist arm of biased-ligand search; Melanocortin receptor 4 (Homo sapiens), P32245; U2OS MC4R beta-arrestin complementation; percent of melanotan II response, DMSO zero; activation, % at 8.9 µM; hit rate 0.98% among 360,000;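 active means activation above a per-plate cutoff, the mean activation of sample wells on that plate plus 3 SD, cut at about 8% in these data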
# FXN GAA850 act: FXN promoter activators, primary screen, cell-based, luciferase luminescence, HEK293 lucGAA850 | HEK293 lucGAA850 FXN promoter luciferase reporter, 24 h; percent of 10 µM SAHA response | hit rate 0.56% among 360,000 | activation, % at 6 µM | AID 540364, 2011;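 active means activation above the average of all compounds screened plus 3 SD, cutoff fixed separately per campaign, cut at about 7.5% in these data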
# AHR activator: AHR activators, primary screen, cell-based, luminescence, luciferase reporter, human; hit rate 2.5% among 320,000; activation, % at 5 µM; AHR-responsive luciferase reporter cells; Aryl hydrocarbon receptor (Homo sapiens), P35869; in the data active means activation above about 47%
# Target sequence (P35869 whole entry, looked up): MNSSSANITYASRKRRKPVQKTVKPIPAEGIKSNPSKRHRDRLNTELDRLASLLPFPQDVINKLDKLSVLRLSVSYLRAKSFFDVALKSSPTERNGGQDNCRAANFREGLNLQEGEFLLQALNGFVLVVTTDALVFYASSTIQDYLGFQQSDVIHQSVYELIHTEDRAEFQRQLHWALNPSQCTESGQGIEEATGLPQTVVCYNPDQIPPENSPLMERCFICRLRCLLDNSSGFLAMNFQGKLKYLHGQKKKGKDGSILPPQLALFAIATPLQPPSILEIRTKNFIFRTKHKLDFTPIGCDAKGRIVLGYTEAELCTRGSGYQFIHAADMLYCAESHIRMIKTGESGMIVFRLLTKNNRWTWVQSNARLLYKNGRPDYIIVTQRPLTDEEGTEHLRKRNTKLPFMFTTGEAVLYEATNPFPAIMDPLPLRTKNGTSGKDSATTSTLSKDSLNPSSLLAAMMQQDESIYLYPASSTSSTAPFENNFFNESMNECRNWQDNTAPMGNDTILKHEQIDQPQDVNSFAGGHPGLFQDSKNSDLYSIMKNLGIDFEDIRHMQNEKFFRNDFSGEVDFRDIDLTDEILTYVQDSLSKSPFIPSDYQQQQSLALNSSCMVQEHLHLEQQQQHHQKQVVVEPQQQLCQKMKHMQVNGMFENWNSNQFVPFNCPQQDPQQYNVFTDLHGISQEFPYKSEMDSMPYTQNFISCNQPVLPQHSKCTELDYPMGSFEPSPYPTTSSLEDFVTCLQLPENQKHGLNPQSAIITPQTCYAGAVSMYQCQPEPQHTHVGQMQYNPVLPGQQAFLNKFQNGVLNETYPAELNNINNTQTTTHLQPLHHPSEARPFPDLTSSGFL
# HTR2A ag: mouse Htr2a agonists via beta-arrestin recruitment, primary screen, cell-based, luminescence; 5-hydroxytryptamine receptor 2A (Mus musculus), P35363; CHO-K1 mHTR2A beta-arrestin complementation; percent of 30 µM serotonin response; activation, % at 7.6 µM; hit rate 0.66% among 360,000; AID 624169, 2012;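 active means activation above a run cutoff, the mean activation of all tested compounds plus 3 SD, cut at about 14% in these data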
# MC4R antag cAMP: MC4R antagonists of cAMP signaling, primary screen, cell-based, TR-FRET, antagonist arm of biased-ligand search | inhibition, % at 6.5 µM | AID 540295, 2011 | MC4R-expressing cells, MTII-stimulated cAMP, LANCE TR-FRET | hit rate 0.48% among 360,000 | Melanocortin receptor 4 (Homo sapiens), P32245;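 active means inhibition above its plate's cutoff, the mean of tested wells on that plate plus 3 SD, cut at about 29% in these data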
#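 System: U2OS-MC4R stable cell line; Technique: Eu-cAMP/anti-cAMP TR-FRET, emission 671 nm; Repeats: single well per compound; Also added: Melanotan II; Dosing: one concentration, 6.5 µM nominal; Schedule: 30-min compound, 1-h challenge, 1-h detection, room temperature.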
# Numbers stand for hits; - = inactive; . = not tested or not shown.
SMILES,MC4R ag barr,FXN GAA850 act,AHR activator,HTR2A ag,MC4R antag cAMP
CC(=O)Nc1ccc(NC(=O)CSc2nnc(-c3ccc4c(c3)OCO4)o2)cc1,-,-,-,-,-
COc1cc(-c2noc(C)c2C#Cc2ccc(N)cc2)cc(OC)c1OC,-,-,-,-,-
Cc1ccccc1NC(=O)N(O)C1(C#N)CCCCC1,-,-,.,-,-
COc1ccc(CCC(=O)N2CCN(C3CCCCC3)CC2)cc1,-,-,-,-,-
CCOC(=O)CSc1nc2cc(C)cc(C)c2cc1C#N,-,-,-,-,-
Cc1c(Cl)c([N+](=O)[O-])nn1Cc1ccc(C(=O)N/N=C\c2cccc(Br)c2)o1,-,-,55,-,-
FC(F)Sc1ccc(NC(=S)NCc2ccccc2)cc1,-,-,-,-,-
COc1ccc(/C=C/C(=O)OCC(=O)Nc2ccc(N3CCOCC3)cc2)cc1,-,-,-,-,-
O=C(Nc1csc([N+](=O)[O-])c1)Nc1ccccc1Cl,-,-,-,-,-
O=C(c1ccc(Oc2cc(Cl)cc(Cl)c2)o1)N1CCCCC1,-,-,-,-,-
COCCNC(=S)NC(=O)CC12CC3CC(CC(C3)C1)C2,8.3,-,-,-,-
COc1ccccc1C(=O)NC(=O)COC(=O)CNC(=O)c1ccccc1F,-,-,-,-,-
CCn1nc(NC(=O)c2ccncc2)c2cc3cccc(C)c3nc21,-,-,-,-,-
CN(c1ccccc1C(=O)NCc1ccco1)S(C)(=O)=O,-,-,-,-,-
Cc1ccc(NC(=O)C2CCCN(c3cnccn3)C2)c(C)c1 (centres undefined),-,-,47,-,-
Clc1cc(Cl)cc(Nc2ncnc(-n3cccc3)n2)c1,9.0,-,54,-,-
CCOC(=O)N1CCN(C(=O)c2ccc(S(=O)(=O)Nc3ccc(C)cc3)cc2)CC1,-,-,-,-,-
Clc1ccccc1-c1nnc(-c2cccnc2)o1,-,-,-,-,-
Cc1cccc2sc(NC(=O)C3CSC4(C)CCC(=O)N34)nc12 (centres undefined),-,-,-,-,-
O=C1NC(=S)SC1=Cc1ccccn1,.,.,.,-,.
COC(=O)C1=C(C)N(Cc2ccccc2)C(=NCc2cccc(C(F)(F)F)c2)N[C@H]1c1cccc(C(F)(F)F)c1,21,-,-,-,-
Cc1ncoc1C(=O)N1CCCC(N2CCN(c3cccc(C(F)(F)F)c3)CC2)C1 (centres undefined),-,-,55.1,-,-
COC(=O)[C@]1(Cc2ccccc2)N[C@H](CN(C)C(=O)Nc2ccc(F)cc2)[C@@H]2C(=O)N(Cc3ccccc3)C(=O)[C@@H]21,-,-,-,-,-
Cc1cc(=O)c(C(=O)O)nn1-c1cccc(C(F)(F)F)c1,-,-,-,-,-
O=C(CSc1nnc(-c2ccc(Cl)cc2)n1Cc1ccco1)c1cccs1,-,-,87,-,-
SMILES,MC4R ag barr,FXN GAA850 act,AHR activator,HTR2A ag,MC4R antag cAMP
O=C(CSc1ncnc2c1oc1ccccc12)Nc1nc2ccccc2s1,8.6,-,-,-,-
CC(C)(C)C(=O)/C=c1\[nH]c(=O)/c(=C\c2ccccc2F)s1,-,-,53,-,-
Cc1cccnc1Nc1nc(-c2ccc(O)cc2O)cs1,-,-,60.8,-,-
C=CCc1cccc(OC)c1OCCOCCn1ccnc1,-,-,73.3,-,-
COc1ccccc1-n1c(SCC(=O)Nc2cc(C)on2)nc2c([nH]c3ccccc32)c1=O,-,-,68,-,-
C(=N\Nc1nc(-c2ccccc2)cs1)/c1ccco1,-,-,110.0,-,-
O=C(NCCc1ccc(Cl)cc1)C1CCN(c2cnccn2)CC1,-,-,-,-,-
O=c1c2c(-c3cccs3)csc2ncn1-c1ccc(Br)cc1,-,-,65,-,-
COc1cccc(CN(C(=O)c2ccc([N+](=O)[O-])cc2)C2CCS(=O)(=O)C2)c1 (centres undefined),-,-,-,-,-
O=C(N/N=C1\SCC(=O)N1CCc1ccccc1)c1cccs1,-,-,51.1,-,-
COc1ccc(NC(=O)C2(C)CCCN(C(C)C)C2)cc1F (centres undefined),-,-,.,-,-
O=C(N/N=C/c1cc2cc3c(cc2nc1Cl)OCO3)c1ccncc1,-,-,64,-,-
Cc1cccc(N2CCN(C(=O)CN3C(=O)NC4(CCCCCC4)C3=O)CC2)c1C,-,-,.,-,-
O=C1CC(CC(=O)N/N=C/c2ccccc2[N+](=O)[O-])=NN1,-,-,47,-,-
Nc1nc(N)c(Br)c(Nc2ccc(Cl)c(Cl)c2)n1,-,-,.,-,-
Cc1ccc(OCCOCCn2ccnc2)c(Br)c1,-,-,-,-,-
O=C(NNC1=Nc2ccccc2SC1)c1ccc(F)cc1,-,-,74,-,-
CCc1cnc(Nc2nc(C(N)Cc3ccc(F)cc3)cs2)nc1 (centres undefined),-,-,.,-,-
O=S(=O)(Nc1ccc(-c2nc3cccnc3s2)cc1)c1ccc(Cl)s1,-,-,69,-,-
CCCN(CCC)S(=O)(=O)c1ccc(N2CCCC2=O)c([N+](=O)[O-])c1,-,-,-,-,-
O=C(CNc1ccc(Br)cc1)NC(=O)NC1CCCCC1,-,-,.,-,-
Cc1cc(C(=O)N/N=C/c2c(C)n(C)c3ccccc23)n[nH]1,-,-,77,-,-
Cn1c(-c2ccccc2)c(/C=N/NC(=O)c2cccnc2)c2ccccc21,-,-,59,-,-
O=C(Nc1ccc(Cl)cc1)Nc1nnc(CSCc2ccccc2Cl)s1,-,-,-,-,-
COc1ccc(S(=O)(=O)N(C)C[C@H]2Oc3c(NC(=O)c4ccncc4)cccc3C(=O)N([C@H](C)CO)C[C@@H]2C)cc1,-,-,-,-,-
COc1ccc(NC(=O)CCc2nc3ccccc3s2)c(OC)c1,-,-,-,-,-
O=[N+]([O-])c1ccc(Oc2cccc(F)c2)c2ccncc12,-,-,55,-,-
Cc1cc(C(=O)Nc2ccc3c(c2)OCO3)no1,-,-,58,-,-
CC1CCCN(S(=O)(=O)c2cccc(C(=O)NCCCN3CCCC3=O)c2)C1 (centres undefined),-,-,.,-,-
